Reference: ChEMBL document CHEMBL4257496, “Discovery and biological evaluation of N5-substituted 6,7-dioxo-6,7-dihydropteridine derivatives as potent Bruton's tyrosine kinase inhibitors” (Medchemcomm, 2018)
Active and inactive are the calls of the source. No cut-off for these calls is given here.

Tests used:
[1] = target: T1, Tyrosine-protein kinase BTK (Homo sapiens, UniProt Q06187); assay: Inhibition of recombinant human full-length N-terminal His6-tagged BTK expressed in baculovirus infected Sf21insect cells using poly (4:1 Glu, Tyr) as substrate measured after 1 hr by ELISA
T1 sequence (Q06187 whole entry): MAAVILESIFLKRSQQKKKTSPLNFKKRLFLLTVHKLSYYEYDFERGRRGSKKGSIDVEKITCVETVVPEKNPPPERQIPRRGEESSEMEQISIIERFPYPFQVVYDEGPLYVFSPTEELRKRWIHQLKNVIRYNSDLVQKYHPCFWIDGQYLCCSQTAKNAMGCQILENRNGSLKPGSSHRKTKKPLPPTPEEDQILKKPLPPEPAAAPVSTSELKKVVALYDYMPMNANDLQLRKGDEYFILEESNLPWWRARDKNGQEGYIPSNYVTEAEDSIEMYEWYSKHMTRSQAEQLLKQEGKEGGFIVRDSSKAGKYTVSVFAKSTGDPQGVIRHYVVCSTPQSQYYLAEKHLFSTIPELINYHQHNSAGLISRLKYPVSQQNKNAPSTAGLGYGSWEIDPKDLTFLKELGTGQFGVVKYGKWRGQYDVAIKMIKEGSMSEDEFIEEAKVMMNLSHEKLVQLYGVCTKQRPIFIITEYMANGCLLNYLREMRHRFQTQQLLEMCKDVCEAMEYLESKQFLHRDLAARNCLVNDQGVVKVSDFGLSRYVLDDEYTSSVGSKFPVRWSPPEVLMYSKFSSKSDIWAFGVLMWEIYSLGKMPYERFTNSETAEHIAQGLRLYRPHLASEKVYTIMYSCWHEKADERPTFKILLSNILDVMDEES

Ramos = assay: Antiproliferative activity against human Ramos cells after 72 hrs by MTT assay; type: functional, cell-based
In short: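 Ramos Burkitt's lymphoma cells (RPMI-1640 with 10% FBS, 37 °C, 5% CO2) were seeded and grown 2 h, then exposed to a range of concentrations in PBS, each in triplicate, for 72 h. MTT was added for 4 h at 37 °C, followed by SDS lysis buffer, and absorbance was read at 570 nm. Inhibition rate = [1 – (A treated/A control)] × 100%. Values are means ± SD of at least two independent determinations.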

[2] = target: T1, Tyrosine-protein kinase BTK; assay: Inhibition of anti-IgM-stimulated BTK activation in human Ramos cells assessed as reduction in PLCgamma2 phosphorylation at Y759 residue at 5 nM preincubated for 1.5 hrs followed by anti-IgM stimulation and measured after 15 mins by Western blot analysis; type: cell-based
In short: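 Ramos cells were serum-starved 2 h and treated with compound for 1.5 h. They were then stimulated with anti-IgM (2.5 μg mL–1) for 15 min. Cells were lysed by boiling 30 min in Tris-HCl pH 6.8/DTT/SDS buffer and analysed by western blot. Blots were probed for BTK, p-BTK (Tyr223), PLCγ2 and p-PLCγ2, with β-actin or α-tubulin as loading controls.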

[3] = target: Epidermal growth factor receptor (Homo sapiens) (UniProt P00533); assay: Inhibition of EGFR (unknown origin) at 100 nM using poly (4:1 Glu, Tyr) as substrate measured after 1 hr by ELISA
Epidermal growth factor receptor (Homo sapiens), sequence (P00533 whole entry): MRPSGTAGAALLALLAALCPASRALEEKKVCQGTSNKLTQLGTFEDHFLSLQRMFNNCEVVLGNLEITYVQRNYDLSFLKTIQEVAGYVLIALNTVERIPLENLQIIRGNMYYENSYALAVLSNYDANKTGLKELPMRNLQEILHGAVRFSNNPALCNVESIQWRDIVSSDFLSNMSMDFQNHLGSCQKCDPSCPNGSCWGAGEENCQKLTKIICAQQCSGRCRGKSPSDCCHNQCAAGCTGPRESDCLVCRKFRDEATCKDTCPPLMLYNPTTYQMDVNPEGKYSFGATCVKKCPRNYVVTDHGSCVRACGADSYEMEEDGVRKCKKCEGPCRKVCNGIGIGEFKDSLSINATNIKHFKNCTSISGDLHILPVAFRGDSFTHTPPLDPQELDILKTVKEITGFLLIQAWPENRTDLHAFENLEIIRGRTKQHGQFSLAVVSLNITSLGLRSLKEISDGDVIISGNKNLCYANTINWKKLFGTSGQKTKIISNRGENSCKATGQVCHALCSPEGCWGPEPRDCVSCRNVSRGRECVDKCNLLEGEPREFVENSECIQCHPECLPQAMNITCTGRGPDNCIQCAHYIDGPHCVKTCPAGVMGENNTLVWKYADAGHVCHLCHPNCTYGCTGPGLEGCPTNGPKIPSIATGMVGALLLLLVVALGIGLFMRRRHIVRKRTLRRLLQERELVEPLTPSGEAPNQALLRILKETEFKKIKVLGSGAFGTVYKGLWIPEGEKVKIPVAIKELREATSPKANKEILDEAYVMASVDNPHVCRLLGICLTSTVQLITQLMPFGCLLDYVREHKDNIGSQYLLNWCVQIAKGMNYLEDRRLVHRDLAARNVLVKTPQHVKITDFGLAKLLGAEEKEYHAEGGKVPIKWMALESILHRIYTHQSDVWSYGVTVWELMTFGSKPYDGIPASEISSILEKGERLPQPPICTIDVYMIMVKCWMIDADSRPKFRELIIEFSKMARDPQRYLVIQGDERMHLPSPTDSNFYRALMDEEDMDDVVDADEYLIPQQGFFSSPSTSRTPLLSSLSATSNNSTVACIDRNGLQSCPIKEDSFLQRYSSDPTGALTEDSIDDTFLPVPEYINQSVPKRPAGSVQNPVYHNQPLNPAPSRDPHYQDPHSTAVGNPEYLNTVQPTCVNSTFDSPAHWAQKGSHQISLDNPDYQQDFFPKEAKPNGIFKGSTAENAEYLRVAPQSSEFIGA
In short: (§1)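 ELISA kinase assay. Poly(Glu,Tyr)4:1 substrate was precoated at 20 μg mL–1. Active kinase was incubated with compound in 50 mM HEPES pH 7.4, 20 mM MgCl2, 0.1 mM MnCl2, 0.2 mM Na3VO4, 1 mM DTT and 5 μM ATP at 37 °C for 1 h. Phosphotyrosine was detected with anti-phosphotyrosine PY99 and an HRP secondary antibody, developed with OPD, and absorbance was read at 492 nm.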

[4] = target: Receptor tyrosine-protein kinase erbB-4 (Homo sapiens) (UniProt Q15303); assay: Inhibition of ErbB4 (unknown origin) at 100 nM using poly (4:1 Glu, Tyr) as substrate measured after 1 hr by ELISA; in short: as §1
Receptor tyrosine-protein kinase erbB-4 (Homo sapiens), sequence (Q15303 whole entry): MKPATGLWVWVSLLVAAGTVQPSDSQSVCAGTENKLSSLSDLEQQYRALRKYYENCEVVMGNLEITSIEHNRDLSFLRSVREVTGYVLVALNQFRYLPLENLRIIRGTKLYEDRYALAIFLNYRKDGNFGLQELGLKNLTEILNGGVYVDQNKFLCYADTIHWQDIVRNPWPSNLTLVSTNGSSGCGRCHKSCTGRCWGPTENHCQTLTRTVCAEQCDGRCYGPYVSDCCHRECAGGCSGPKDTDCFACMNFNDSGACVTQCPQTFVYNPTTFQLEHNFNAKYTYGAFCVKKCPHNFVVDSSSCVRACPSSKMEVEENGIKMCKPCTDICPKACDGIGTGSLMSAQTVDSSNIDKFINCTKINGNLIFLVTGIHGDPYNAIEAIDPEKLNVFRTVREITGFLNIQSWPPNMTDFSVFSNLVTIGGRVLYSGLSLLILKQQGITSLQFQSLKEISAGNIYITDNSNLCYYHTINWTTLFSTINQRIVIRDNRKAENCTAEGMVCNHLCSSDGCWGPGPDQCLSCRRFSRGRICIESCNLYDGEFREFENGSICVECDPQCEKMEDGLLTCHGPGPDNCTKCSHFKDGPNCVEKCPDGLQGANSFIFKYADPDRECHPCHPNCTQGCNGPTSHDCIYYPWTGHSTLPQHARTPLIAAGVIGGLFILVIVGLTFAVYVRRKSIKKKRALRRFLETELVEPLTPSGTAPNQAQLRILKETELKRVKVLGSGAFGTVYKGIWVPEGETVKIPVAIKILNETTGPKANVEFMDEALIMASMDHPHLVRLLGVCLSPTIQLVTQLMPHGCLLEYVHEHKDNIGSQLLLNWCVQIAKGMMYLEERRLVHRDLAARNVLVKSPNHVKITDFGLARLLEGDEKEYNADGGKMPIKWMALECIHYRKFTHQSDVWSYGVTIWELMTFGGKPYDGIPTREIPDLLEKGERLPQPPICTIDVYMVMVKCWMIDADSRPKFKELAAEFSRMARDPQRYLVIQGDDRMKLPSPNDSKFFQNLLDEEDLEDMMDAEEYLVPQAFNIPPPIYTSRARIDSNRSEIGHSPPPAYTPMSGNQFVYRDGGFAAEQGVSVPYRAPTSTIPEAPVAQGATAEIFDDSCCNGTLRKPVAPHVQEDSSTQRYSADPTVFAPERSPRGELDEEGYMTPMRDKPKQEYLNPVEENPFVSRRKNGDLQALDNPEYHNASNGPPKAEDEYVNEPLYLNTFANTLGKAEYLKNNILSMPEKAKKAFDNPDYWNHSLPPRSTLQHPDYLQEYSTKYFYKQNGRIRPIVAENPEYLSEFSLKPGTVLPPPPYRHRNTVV

[5] = target: Receptor tyrosine-protein kinase erbB-2 (Homo sapiens) (UniProt P04626); assay: Inhibition of ErbB2 (unknown origin) at 100 nM using poly (4:1 Glu, Tyr) as substrate measured after 1 hr by ELISA relative to control; in short: as §1
Receptor tyrosine-protein kinase erbB-2 (Homo sapiens), sequence (P04626 whole entry): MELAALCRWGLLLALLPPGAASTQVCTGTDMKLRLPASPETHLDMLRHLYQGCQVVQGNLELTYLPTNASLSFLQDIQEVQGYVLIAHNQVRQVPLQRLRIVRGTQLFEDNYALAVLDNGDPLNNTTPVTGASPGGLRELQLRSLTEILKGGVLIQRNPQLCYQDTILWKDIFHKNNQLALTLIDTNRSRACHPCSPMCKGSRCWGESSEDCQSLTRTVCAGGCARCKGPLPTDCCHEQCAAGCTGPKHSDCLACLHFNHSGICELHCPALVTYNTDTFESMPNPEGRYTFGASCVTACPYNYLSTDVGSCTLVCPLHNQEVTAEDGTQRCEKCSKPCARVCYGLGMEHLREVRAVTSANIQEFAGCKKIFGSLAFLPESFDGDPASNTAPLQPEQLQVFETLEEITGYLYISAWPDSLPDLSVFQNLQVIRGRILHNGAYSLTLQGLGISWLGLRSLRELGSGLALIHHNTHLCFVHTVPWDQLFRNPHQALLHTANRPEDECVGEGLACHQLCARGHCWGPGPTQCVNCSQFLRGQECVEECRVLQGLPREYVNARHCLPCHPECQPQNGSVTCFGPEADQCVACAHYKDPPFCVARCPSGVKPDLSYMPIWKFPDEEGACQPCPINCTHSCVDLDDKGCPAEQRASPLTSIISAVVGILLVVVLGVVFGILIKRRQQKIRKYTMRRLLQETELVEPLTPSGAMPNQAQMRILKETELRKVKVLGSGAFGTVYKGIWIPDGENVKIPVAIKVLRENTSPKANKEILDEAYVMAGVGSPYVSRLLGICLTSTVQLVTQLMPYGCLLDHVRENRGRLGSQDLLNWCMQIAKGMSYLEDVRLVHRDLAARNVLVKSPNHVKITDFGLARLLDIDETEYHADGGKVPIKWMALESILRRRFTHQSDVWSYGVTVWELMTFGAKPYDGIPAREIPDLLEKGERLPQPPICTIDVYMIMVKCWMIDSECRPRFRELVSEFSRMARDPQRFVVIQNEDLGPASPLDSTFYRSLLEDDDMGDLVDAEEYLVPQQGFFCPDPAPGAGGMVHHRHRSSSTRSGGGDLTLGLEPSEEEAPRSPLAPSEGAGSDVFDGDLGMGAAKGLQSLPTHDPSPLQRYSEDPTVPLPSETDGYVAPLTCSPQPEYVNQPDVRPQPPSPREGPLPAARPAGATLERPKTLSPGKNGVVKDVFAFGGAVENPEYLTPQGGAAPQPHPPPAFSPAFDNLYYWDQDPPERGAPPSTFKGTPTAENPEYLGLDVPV

[6] = target: T2, Tyrosine-protein kinase ITK/TSK (Homo sapiens) (UniProt Q08881); assay: Inhibition of ITK (unknown origin) at 100 nM using poly (4:1 Glu, Tyr) as substrate measured after 1 hr by ELISA relative to control; in short: as §1
T2 sequence (whole entry): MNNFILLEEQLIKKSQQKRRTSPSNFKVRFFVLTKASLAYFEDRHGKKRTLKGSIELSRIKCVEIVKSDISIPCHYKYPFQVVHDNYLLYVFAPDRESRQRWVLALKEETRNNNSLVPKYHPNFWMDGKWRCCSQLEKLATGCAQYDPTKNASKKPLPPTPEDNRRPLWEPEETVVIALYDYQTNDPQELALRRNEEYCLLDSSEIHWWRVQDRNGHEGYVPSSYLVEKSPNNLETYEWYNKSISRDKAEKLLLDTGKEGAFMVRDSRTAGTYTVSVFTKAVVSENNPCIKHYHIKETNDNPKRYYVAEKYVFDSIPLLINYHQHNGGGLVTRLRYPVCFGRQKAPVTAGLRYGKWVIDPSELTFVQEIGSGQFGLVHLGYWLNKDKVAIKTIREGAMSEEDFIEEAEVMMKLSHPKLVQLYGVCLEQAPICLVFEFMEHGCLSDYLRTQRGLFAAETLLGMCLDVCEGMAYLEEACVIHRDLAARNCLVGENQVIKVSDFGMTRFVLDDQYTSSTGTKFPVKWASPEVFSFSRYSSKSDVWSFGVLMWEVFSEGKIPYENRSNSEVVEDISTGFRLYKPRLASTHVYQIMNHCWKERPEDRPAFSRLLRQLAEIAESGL

[7] = target: Proto-oncogene tyrosine-protein kinase receptor Ret (Homo sapiens) (UniProt P07949); assay: Inhibition of RET (unknown origin) at 100 nM using poly (4:1 Glu, Tyr) as substrate measured after 1 hr by ELISA relative to control; in short: as §1
[8] = target: T1, Tyrosine-protein kinase BTK; assay: Inhibition of anti-IgM-induced BTK phosphorylation at Y223 residue in human Ramos cells at 5 nM preincubated for 1.5 hrs followed by anti-IgM stimulation and measured after 15 mins by Western blot analysis
Homo sapiens = organism: Homo sapiens; assay: Selectivity ratio of IC50 for EGFR (unknown origin) to IC50 for recombinant human full-length N-terminal His6-tagged BTK expressed in baculovirus infected Sf21insect cells

C=CC(=O)Nc1cccc(-n2c(=O)c(=O)n(C(C)C)c3cnc(Nc4ccc(N5CCN(C)CC5)c(OC)c4)nc32)c1
IC50 [1]: 0.0024 µM | IC50 (Ramos): 10.1 µM | inhibition [2]: Active | inhibition [3]: Active | inhibition [4]: Active | inhibition [5]: < 35% | inhibition [6]: < 35% | inhibition [7]: > 70% | inhibition [8]: Active

C=CC(=O)Nc1cccc(-n2c(=O)c(=O)n(C)c3cnc(Nc4ccc(N5CCN(C)CC5)cc4OC)nc32)c1
IC50 [1]: 0.237 µM

C=CC(=O)Nc1cccc(-n2c(=O)c(=O)n(C(C)C)c3cnc(Nc4ccc(N5CCN(C)CC5)c(C)c4)nc32)c1
IC50 [1]: 0.0019 µM | IC50 (Ramos): 9.37 µM | inhibition [2]: Active | inhibition [3]: Active | inhibition [4]: Active | inhibition [5]: < 35% | inhibition [6]: < 35% | inhibition [7]: > 70% | inhibition [8]: Active

C=CC(=O)Nc1cccc(-n2c(=O)c(=O)n(C(C)C)c3cnc(Nc4ccc(N5CCC(N6CCN(C)CC6)CC5)cc4OC)nc32)c1
IC50 [1]: 0.0128 µM

C=CC(=O)Nc1cccc(-n2c(=O)c(=O)n(C(C)C)c3cnc(Nc4ccc(N(C)CCN(C)C)cc4OC)nc32)c1
IC50 [1]: 0.0208 µM

C=CC(=O)Nc1cccc(-n2c(=O)c(=O)n(C(C)C)c3cnc(Nc4ccc(N5CCN(C)CC5)cc4OC)nc32)c1
IC50 [1]: 0.0474 µM | inhibition [3]: Active | inhibition [4]: Active | inhibition [5]: < 35% | inhibition [6]: < 35% | Ratio IC50 (Homo sapiens): 23

C=CC(=O)Nc1cccc(-n2c(=O)c(=O)n(CC)c3cnc(Nc4ccc(N5CCN(C)CC5)cc4OC)nc32)c1
IC50 [1]: 0.0172 µM

C=CC(=O)Nc1cccc(-n2c(=O)c(=O)[nH]c3cnc(Nc4ccc(N5CCN(C)CC5)cc4OC)nc32)c1
IC50 [1]: 0.0054 µM | IC50 (Ramos): > 100 µM | inhibition [2]: inactive | inhibition [8]: inactive

C=CC(=O)Nc1cccc(-n2c(=O)c(=O)n(CCC)c3cnc(Nc4ccc(N5CCN(C)CC5)cc4OC)nc32)c1
IC50 [1]: 0.0218 µM

C=CC(=O)N1CCC[C@@H](n2nc(-c3ccc(Oc4ccccc4)cc3)c3c(N)ncnc32)C1 [IBRUTINIB]
IC50 (Ramos): 6.18 µM

C=CC(=O)Nc1cccc(-n2c(=O)c(=O)n(C(C)C)c3cnc(Nc4ccc(OCCN(C)C)cc4OC)nc32)c1
IC50 [1]: 0.0319 µM
